Measurements taken from the EternaBench riboswitch data.

Test system: MS2 coat protein
Test: apparent Kd, MS2 coat protein; higher = weaker binding; RNA-MaP array; FMN 200 µM where present
Method in brief: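 Each design was made on Illumina sequencing-chip clusters by stalled E. coli RNA polymerase and titrated with SNAP-549-labelled MS2 coat protein from 0.7 or 1.5 nM, doubling to 3 µM, in the absence and then the presence of constant ligand. The buffer was 100 mM Tris-HCl pH 7.5, 80 mM KCl, 4 mM MgCl2, BSA, DTT, yeast tRNA and Tween-20. The apparent Kd is the median of filtered per-cluster fits of binding curves, with green signal normalised to red-channel RNA signal and control-cluster median Fmax.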

[1] = designed as: OFF switch for flavin mononucleotide, no ligand
[2] = ligand present: flavin mononucleotide, designed as: OFF switch for flavin mononucleotide
[3] = designed as: ON switch for flavin mononucleotide, no ligand
[4] = ligand present: flavin mononucleotide, designed as: ON switch for flavin mononucleotide

| Sequence | apparent Kd [1] | apparent Kd [2] | apparent Kd [3] | apparent Kd [4] |
| --- | --- | --- | --- | --- |
| ACCAGUGCAUGAGGAUAUCACAUCGGUAUCCUCCAGUGCGGCGUUCGACAUGAGGAUCACCCAUGUGAGAAGGCAUGAACUCGG | 15.6 nM | 18.6 nM |  |  |
| GUCAUUUAUGUAGGAUAUGCGAGGCGAGCCUGAGCAGAAGGACAUGAGGAUCACCCAUGUAUUGCGGUUUAUGUUCAGAUCGCU | 16.3 nM | 19 nM |  |  |
| CGGUGACGUGUAGGAUAUGGCGAUGGGUUUUGGCCAGAAGGACAUGAGGAUCACCCAUGUGGUAGAGGGCUGGCGGCCGCCCGU | 26.5 nM | 60 nM |  |  |
| CAGCGGUCAGGAUAUGCAUGGCGGGACUUGCGUCGUGGCGUGGAGAAGGGACAUGAGGAUCACCCAUGUGGGAA | 134 nM | 81.9 nM |  |  |
| AAAAAGGCAGGAUAUACGAGUCAAAGAAAAGACAAAAGGAGACAUGAGGAUCACCCAUGUAGAAGGGCCAAAAA | 26.7 nM | 87.7 nM |  |  |
| GCACUUAAGUUAGGAUAUGGAUCGGAAAACGAUCCAGAAGGAAUAUGGGAACAUGAGGAUCACCCAUGUUCCACAAACAAGUGC |  |  | 55.4 nM | 29 nM |
| CUUUUGGGAGGAUAUUAGUAGUAAAUAAAUAAAAUUACUACUGAGAAGGCACAUGAGGAUCACCCAUGUUCCUC | 17.9 nM | 26.1 nM |  |  |
| AGAAACUACGAGAAGGACAUGUGAACCUUCAAUUACAUGAGGAUCACCCAUGUAGGAUAUCGUAGUUUCAGGAUCGUGAGAUCA | 16.7 nM | 115 nM |  |  |
| AUCUCAGGACGAGGAUAUCAAUACAUGAGGAUCACCCAUGUAUGAUUACUGUGAUCCUCUAAGGCUGAGAAGGCGUCCCAAUUA | 20.4 nM | 8.37 nM |  |  |
| GUGGCACAUGAGGAUCACCCAUGUCAGGAUAUCGCGUGGUUUUUUUCGGCCGCGCGCGCGAGAAGGGACGUCUU | 31.1 nM | 29.1 nM |  |  |
| CGUUGAUAAUAUCUUCACAUGAGGAUCACCCAUGUCGCUCGACAGGAUAUAUUUGAUUUGUUUAAGUAGAAGGGUCGCAGAUGC |  |  | 157 nM | 130 nM |
| CGUUAUGAUAGAGGAUAUGUAAUACAUGAGGAUCACCCAUGUUACAUGGGUAAUAUUAAUAAUUAACAGAAGGCUAUCCUUUCG | 484 nM | 149 nM |  |  |
| UUACUCAUGUAAGGAUAUGCAGCCGUUUCGGCUGCAGAAGGUACUAUAAUACAUGAGGAUCACCCAUGUCUAUUUAAUUUUUAC |  |  | 42.6 nM | 24.2 nM |
| GUAGCAUACCGAGGAUAUUCAGGGCUUAUAUAAACAUGAGGAUCACCCAUGUGGCGAAAGCCUAGGGAGAAGGCGGAAUGCUAC |  |  | 14.9 nM | 13.1 nM |
| UUGCUACAUGAGGAUCACCCAUGUCAGGAUAUAGUGUAUAGCGUGGAAGCUCUGUCGAUUAGAAGGGACUGUCU | 23.7 nM | 25.2 nM |  |  |
| UGGUGAAGUGUAGGAUAUGGAGGUGGGUUUUGGCCAGAAGGACAUGAGGAUCACCCAUGUGGUAGAGGGUUGGCGGUGGCCCGU | 16 nM | 13.7 nM |  |  |
| ACAGGACCAGUCAGGAUAUGCAGGCGAAUCUGCUUGUAGAAGGGACAUGAGGAUCACCCAUGUGCCGUGGGAUU | 19.6 nM | 31.4 nM |  |  |
| GUACCUUAUGAGAAGGCGGUCAUGAAACAUGAUCGAGGAUAUCAUGUAAACAUGAGGAUCACCCAUGUAUGGGUAUUAUGGUAA |  |  | 61.1 nM | 11.2 nM |
| AUUAAACAUGAGGAUCACCCAUGUCAACAAAGUCGAGGAUAUGGGCAUAUUAUCUUAUUUCCAGAAGGCGAAUAAU |  |  | 121 nM | 33.9 nM |
| GGUGCGUAUGUGAGGAUAUGCUGGUCCUUGGUUCAGCAGAAGGCACAUGAGGAUCACCCAUGUGGUGUCGUACC | 289 nM | 26.4 nM |  |  |
| AGCUAGAGAGGAUAUACGUAGGAAAAAAAAGUCUGAUCCCUACAUGAGGAUCACCCAUGUAGAAGGCUCUGGCA | 91.5 nM | 81.8 nM |  |  |

| Sequence | apparent Kd [1] | apparent Kd [2] | apparent Kd [3] | apparent Kd [4] |
| --- | --- | --- | --- | --- |
| CGAUACAUGAGGGUCUCCCAUGACAUGAGGAUCACCCAUGUGCAGGAUAUACGUGUGAUGGUAUAGUAGAAGGGCACUCUAUGU | 29.2 nM | 36.9 nM |  |  |
| AGAUAGUGCAGAGGAUAUCUUAAUAGAAAGAAUAGAGAAGGCUGACAUGAGGAUCACCCAUGUGAUGUCUUGAGACUACAUGGU | 48.4 nM | 336 nM |  |  |
| UAUCGAGUAGCAGGAUAUUAUGUGGCUAAUUCCGAGUCUGAUGCUUCACAUGAGGAUCACCCAUGUAAGAAGGGCUAACUCGGG | 26.2 nM | 63.7 nM |  |  |
| CGAGUUUUUGAGAAGGCAUAUUAUAUUUAUAGUCAUGUUAACAUGAGGAUCACCCAUGUUCUCUAUGAGGAUAUCAGUUUAUCG | 7.68 nM | 7.87 nM |  |  |
| AUCAGCUCGUCAGGAUAUACGUCACUGCGUCAGCAGUGUGGUAACAUCACAUGAGGAUCACCCAUGUAGAAGGGACGAGCUGAU | 5.84 nM | 11.3 nM |  |  |
| GUUUUUUUUAGUUCAUACUAUAAGAUAGAAGGUGAAAUAUAGACAUGAGGAUCACCCAUGUAAUUCAAGGAUAUGUAGUUACUC |  |  | 44.1 nM | 24.8 nM |
| AACUAACAUGAGGAUCACCCAUGUCAGGAUAUGCAACGAUCGAUCGAUCGAUCGAUCAGCAGAAGGGACACUAA | 20.1 nM | 36 nM |  |  |
| AGAACAUGAGGAUCACCCAUGUGAAGGUCGGUGUAUAAGGGUGAGGAUAUGCUUAAAAUAAGGAAGCAGAAGGUGCUUGGUGCA |  |  | 155 nM | 145 nM |
| UAUAUAUAGUAAGGAUAUGUAUUAAUUUAAUAAACAGAAGGUACUGACAUGAGGAUCACCCAUGUUUUAGUGUGGGCAUGUAGA | 98 nM | 140 nM |  |  |
| CAGCUACCCAGUAUGGGUAUUUUUACAGAAGGCCAGGUACAUGAGGAUCACCCAUGUUAAGUUAUGGAGGAUAUGUUAGUGUAU |  |  | 27.9 nM | 7.18 nM |
| AAACAACAUGAGGAUCACCCAUGUAAGGAUAUGCGAGUUGGGUCAACGAAGGUUGAAGGCAGAAGGUAUAGGGU | 58.5 nM | 50.4 nM |  |  |
| GAUUAUAAGUAAGGAUAUGUAUAUGAAACAUAUACAGAAGGUACAUGAGGAUCACCCAUGUUCUUGCAGCGCGAAUAUGUAAUC | 18.9 nM | 27.7 nM |  |  |
| GCCAGCGCAUGAGGAUAUGCUCCCGUUUCGGGAGCAGAAGGCAUGUCAUAAGACAUGAGGAUCACCCAUGUAGUCAAGAUGGCA |  |  | 340 nM | 15.7 nM |
| UCCCGGUAAGAAGGAUAUACAUGAGGAUCACCCAUGUAUUAAACAUAUACUGGCCGUGGCCUUGUGUAGAAGGUCUGUCGGUCA | 6.75 nM | 5.97 nM |  |  |
| GUCAUACAUGAGGAUCACCCAUGUAAGGAUAUGCUAGCGGUCGGAAGACUGACUGCUAGCAGAAGGUACAUGAU | 67.1 nM | 92.5 nM |  |  |
| AGGUACAACGGAGGAUAUAAUAGUCUAUAGACGUUAGAAGGCCGGGCCUUCACAUGAGGAUCACCCAUGUCUCUGGAGGCGCCU |  |  | 20.8 nM | 16.9 nM |
| AGUGUCAUCGAGAAGGCCUCAACAUGAGGAUCACCCAUGUUGCAAAAUGGGAGGAUAUCGCGCGUUAAAAAACGUUUCGUAGCA |  |  | 38.3 nM | 17.5 nM |
| UUGGACGUCGUAGGAUAUGUUGGAUAUUCCUACAUGAGGAUCACCCAUGUUGACAUGGAAGAAGGACAGAAGGACGAUGUCCAU |  |  | 5.08 nM | 4.49 nM |
| GGACGUGUCGUUUACAUGAGGAUCACCCAUGUCGAUGGACAUGAGGAUAUGGAUCCGAAUCGGAUCCAGAAGGCAUGCACGUCC |  |  | 85.3 nM | 18.9 nM |
| CAUUAAUUCAUUAUAGUUAUUAUACAGGAUAUGUUACAUGAGGAUCACCCAUGUAUUCAUGGUAAACAGAAGGGUAAUUCUAGU | 20.1 nM | 19.7 nM |  |  |
| CAGAAGUCAGGAUAUGCUGCUCGUCACUUGCGUGAUGAGUAGCAGAAGGGACAUGAGGAUCACCCAUGUAAAGC | 53.5 nM | 87.1 nM |  |  |
